These results are taken from ChEMBL document CHEMBL4316597, “Design, Synthesis, and Biological Evaluation of Itaconic Acid Derivatives as Potential Anti-Influenza Agents” (J Med Chem, 2019).

Calls of active or inactive are those of the source. No cut-off for these calls is given here.

The subject of data set [1] is Influenza A virus. Kind of data set: Antiviral activity against Influenza A virus (A/WSN/33) infected in MDCK cells assessed as reduction in virus-induced cytopathic effect after 72 hrs by crystal violet-staining based assay. The note with it: A/WSN/1933(H1N1). It is filed as functional, organism-based. The essentials: (§1)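 Cells seeded at 2 × 10^4/well in E10 (DMEM, 10% FBS), 16–24 h at 37 °C/5% CO2, washed with DPBS, then infected at nine-fold TCID50 with or without serial compound concentrations. Influenza is run in MDCK and enterovirus/rhinovirus in RD. Incubated 72 h, fixed in 4% paraformaldehyde, stained with 0.1% crystal violet, and read for cell density. EC50 = 50% CPE inhibition by Reed–Muench; mean ± S.D. of at least three runs.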
For orientation: Cytopathic effects are the visible damage that an infection or toxin causes in cultured cells.

Data set [2] can be described thus: Cytotoxicity against MDCK cells assessed as cell death after 72 hrs by MTT assay. Format: cell-based, Canis lupus familiaris. Particulars: dog. The essentials: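 MDCK or RD cells at 2 × 10^4/well in E10, overnight at 37 °C/5% CO2, DPBS wash, then exposed to graded compound concentrations for 72 h. MTT added for 3 h, formazan dissolved in DMSO, absorbance read at 570 nm. CC50 (50% cell death) by Reed–Muench.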
Background: Tetrazolium assays rely on reduction of a dye to a coloured formazan, in cell work by metabolically active cells.

Data set [3] is described as follows: Selectivity ratio of CC50 for MDCK cells to EC50 for Influenza A virus (A/WSN/33). Format: toxicity. The note with it: dog, read-out: Ratio CC50/EC50. The method in brief: (§2)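 SI is calculated as CC50 (MDCK, 72 h MTT) divided by EC50 (72 h crystal-violet CPE assay in MDCK).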
In data set [4] the test system is Influenza A virus. Description: Antiviral activity against pandemic Influenza A virus A/TW/2235/09 (H1N1) SO4 infected in MDCK cells after 72 hrs by crystal violet-staining based assay. It is filed as functional, organism-based. The note with it: A/TW/2235/09 (H1N1) SO4, MDCK. The essentials:
as §1

Data set [5] is described as follows: Selectivity ratio of CC50 for MDCK cells to EC50 for Influenza A virus A/TW/00482/13. Format: toxicity. Particulars: dog, read-out: Ratio CC50/EC50. The method in brief: as §2
Data set [6] can be described thus: Selectivity ratio of CC50 for MDCK cells to EC50 for Influenza A virus A/TW/03384/13. Format: toxicity. Particulars: dog, read-out: Ratio CC50/EC50. The essentials: (§3)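 MDCK cells (2 × 10^4/well, E10, 16–24 h) infected at nine-fold TCID50 with compound for 72 h, 37 °C, 5% CO2. Cells were fixed in 4% paraformaldehyde and stained with crystal violet; EC50 is from Reed–Muench. For CC50, cells had compound alone for 72 h, then MTT 3 h, DMSO, A570, Reed–Muench. SI = CC50/EC50; three independent experiments.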

A short description of data set [7]: Selectivity ratio of CC50 for MDCK cells to EC50 for Influenza A virus A/TW/01061/14. Format: toxicity. Particulars: dog, read-out: Ratio CC50/EC50. The method in brief: as §3
Data set [8] in a line: Selectivity ratio of CC50 for human RD cells to EC50 for Enterovirus A71 TW/2231/1998. The note with it: read-out: Ratio CC50/EC50. Format: toxicity. The method in brief:
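RD cells (2 × 10^4/well, DMEM 10% FBS, 16–24 h) infected with enterovirus at nine-fold TCID50 with compound, 72 h, 37 °C, 5% CO2. Cells were fixed in 4% paraformaldehyde, stained with 0.1% crystal violet, and EC50 taken by Reed–Muench. CC50 came from 72 h exposure of uninfected RD cells, MTT 3 h, A570, Reed–Muench. SI = CC50/EC50; three independent experiments.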

For data set [9], the system named is Enterovirus. Kind of data set: Antiviral activity against Rhinovirus 71803 infected in human RD cells after 72 hrs by crystal violet-staining based assay. It is filed as functional, organism-based. Particulars: Enterovirus, 71803, RD. The method in brief:
as §1

The test system of data set [10] is Enterovirus. Kind of data set: Antiviral activity against Rhinovirus 71903 infected in human RD cells after 72 hrs by crystal violet-staining based assay. Format: functional, organism-based. Particulars: Enterovirus, 71903, RD. The method in brief: as §1
The subject of data set [11] is Influenza A virus. Description: Antiviral activity against Influenza A virus (A/WSN/33) infected in MDCK cells assessed as inhibition of virus-induced cytopathic effects at 10 uM after 36 hrs by microscopic analysis. Particulars: A/WSN/1933(H1N1). Format: functional, organism-based. The essentials: (§4)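 MDCK cells (2 × 10^5/well) grown 16–24 h, infected with A/WSN/33 at MOI 0.5 for 1 h, rinsed twice with DPBS, then kept in serum-free E0 with 10 μM compound at 37 °C. Cell morphology checked by light microscopy at 12 and 36 h pi. Drug-only and virus-only arms included; three repetitions.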

Data set [12] relates to MDCK. Description: Cytotoxicity against MDCK cells at 10 uM after 12 to 36 hrs by microscopic analysis. It is filed as cell-based, Canis lupus familiaris. The note with it: dog. The method in brief: as §4
For data set [13], the system named is Influenza A virus. Kind of data set: Antiviral activity against Influenza A virus (A/WSN/33) infected in MDCK cells at 10 uM added at -1 hrs to 9 hrs post infection and measured after 9 hrs by plaque assay. Format: functional, organism-based. Particulars: A/WSN/1933(H1N1). The method in brief: (§5)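 MDCK monolayers exposed to compound (1 or 10 μM) over windows of −3, −1, 0, 3 or 6 to 9 h pi. A/WSN/33 adsorbed at MOI 0.1 from −1 to 0 h, then removed with a PBS wash. Supernatant taken at 9 h pi and titred by plaque assay, normalised to virus-only (100%). Average of three independent experiments.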

Data set [14] has as its system Influenza A virus. Description: Antiviral activity against Influenza A virus (A/WSN/33) infected in MDCK cells at 10 uM added at 3 hrs to 9 hrs post infection and measured after 9 hrs by plaque assay. Format: functional, organism-based. The note with it: A/WSN/1933(H1N1). The essentials:
as §5

The subject of data set [15] is Influenza A virus. Kind of data set: Inhibition of viral RNA synthesis in Influenza A virus (A/WSN/33) infected in MDCK cells assessed as effect on matrix protein 1 RNA level at 10 uM measured up to 9 hrs post infection by RT-qPCR analysis. Format: functional, organism-based. The note with it: A/WSN/1933(H1N1). The method in brief: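 MDCK monolayers (5 × 10^5/well) infected with A/WSN/33, then given 10 μM compound during or after infection. Total RNA extracted with TRIzol at 0, 3, 6 and 9 h pi. Viral RNA quantified by RT-qPCR with M1-specific primers, GAPDH used for quantitative standards. Representative of three independent experiments.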
On the technique in general: Quantitative PCR measures a nucleic acid by following its amplification.

Data set [16] deals with Influenza A virus. Description: Inhibition of viral protein synthesis in Influenza A virus (A/WSN/33) infected in MDCK cells assessed as effect on HA protein level at 10 uM measured up to 9 hrs post infection by Western blot analysis. It is filed as functional, organism-based. The note with it: A/WSN/1933(H1N1). The essentials:
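MDCK cells (5 × 10^5/well) infected with A/WSN/33 at MOI 0.1, washed twice, then held in E0 with or without 10 μM compound. Lysed in Triton X-100/deoxycholate buffer, equal protein separated by SDS-PAGE, and immunoblotted for viral proteins with GAPDH as loading control. Time-course harvests up to 9 h pi.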

Data set [17] relates to Influenza A virus. Kind of data set: Inhibition of viral protein sub-cellular distribution in Influenza A virus (A/WSN/33) infected in MDCK cells assessed as reduction in PA protein distribution to cytoplasm at 10 uM measured after 9 hrs post infection by IF-staining based microscopy. It is filed as functional, organism-based. Particulars: A/WSN/1933(H1N1). The essentials: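 MDCK cells grown on coverslips (2 × 10^5/well, 16 h), infected at MOI 0.1 for 1 h, washed, then kept in E0 with test compound (1 or 10 μM) or LMB 10 nM; DMSO 0.05% as mock. Fixed at 9 h pi in 4% paraformaldehyde and immunostained for M1, NP, NS2 or PA (1:50), with Hoechst nuclear stain. Viewed by confocal microscopy at 63×. NP nuclear/cytoplasmic intensity ratio quantified; three independent experiments.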

The subject of data set [18] is Influenza A virus. Description: Antiviral activity against Influenza A virus (A/WSN/33) infected in MDCK cells at 10 uM added at 6 hrs to 9 hrs post infection and measured after 9 hrs by plaque assay. The note with it: A/WSN/1933(H1N1). Format: functional, organism-based. The essentials: as §5

For orientation: EC50 means the concentration giving half of the maximal effect. The CC50 is the concentration at which the toxic effect on the cells reaches its halfway point.

`C=C(CC(=O)Nc1ccc(F)cc1F)C(=O)Nc1ccc(F)cc1F`: the EC50 in data set [1] is 2840 nM; in data set [4], 2360 nM; in data set [9], greater than 50 µM; in data set [10], greater than 50 µM. Moreover, the cytotoxic concentration (CC50) at 72 h in [2] was 84.7 µM. The selectivity ratio in data set [3] was 29.8; in data set [5], 22; in [6], 23; in [7], 21; in data set [8], 16. The result in [11], in data set [13] and in data set [14] was Active. In addition, the Activity result in [12] is on record as “Non-Toxic”. Moreover, the inhibition entry in data set [15], in [16] and in data set [17] was “inactive” throughout. In addition, in [18], the result was inactive.
